Data taken from ChEMBL document CHEMBL1142136, “Contribution of target gene mutations and efflux to decreased susceptibility of Salmonella enterica serovar typhimurium to fluoroquinolones and other antimicrobials” (2007).

Legend:
Assay type in all cases: functional, Salmonella enterica subsp. enterica serovar Typhimurium
Salmonella typhimurium [1] = experiment: Antimicrobial activity against Salmonella enterica serovar Typhimurium S21 acrAB::Kan
Method in brief: (§1)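 MICs by automated broth microdilution panels, interpreted to CLSI broth microdilution standards. Ciprofloxacin additionally tested by agar dilution across 0.0075 to 128 μg/ml. Quality control strains: E. coli ATCC 25922 and 35218, Enterococcus faecalis ATCC 29212, S. aureus ATCC 29213, P. aeruginosa ATCC 27853. Test strains are kanamycin-marked deletion mutants of ground-beef isolate S21.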

Salmonella typhimurium [2] = experiment: Antimicrobial activity against Salmonella enterica serovar Typhimurium S21-4 gyrA+ with ParC S80I mutation
Method in brief: (§2)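 MICs measured by broth microdilution on the Sensititre automated system and interpreted by CLSI broth microdilution standards. Ciprofloxacin was also tested by agar dilution, widening the range to 0.0075–128 μg/ml. Quality control strains were E. coli ATCC 25922 and 35218, E. faecalis ATCC 29212, S. aureus ATCC 29213 and P. aeruginosa ATCC 27853.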

Salmonella typhimurium [3] = experiment: Antimicrobial activity against Salmonella enterica serovar Typhimurium S21-1 gyrA+; method in brief: as §2
Salmonella typhimurium [4] = experiment: Antimicrobial activity against Salmonella enterica serovar Typhimurium CHS14 with GyrA D87G mutation; method in brief: as §2
Salmonella typhimurium [5] = experiment: Antimicrobial activity against Salmonella enterica serovar Typhimurium S21-1 tolC::Kan with GyrA S83F mutation; method in brief: as §2
Salmonella typhimurium [6] = experiment: Antimicrobial activity against Salmonella enterica serovar Typhimurium CS3 tolC::Kan with GyrA S83F, D87N, parC S80I mutation; method in brief: as §2
Salmonella typhimurium [7] = experiment: Antimicrobial activity against Salmonella enterica serovar Typhimurium S21 tolC::Kan; method in brief: as §1
Salmonella typhimurium [8] = experiment: Antimicrobial activity against Salmonella enterica serovar Typhimurium CHS14 acrAB::Kan with GyrA D87G mutation; method in brief: as §2
Salmonella typhimurium [9] = experiment: Antimicrobial activity against Salmonella enterica serovar Typhimurium CS1 acrAB::Kan with GyrA S83F, D87N, ParC S80I mutation; method in brief: as §2
Salmonella typhimurium [10] = experiment: Antimicrobial activity against Salmonella enterica serovar Typhimurium CHS14 gyrA+ with GyrA D87G mutation; method in brief: as §2
Salmonella typhimurium [11] = experiment: Antimicrobial activity against Salmonella enterica serovar Typhimurium S21-2 tolC::Kan with GyrA S83F, ParC S80I mutation; method in brief: as §2
Salmonella typhimurium [12] = experiment: Antimicrobial activity against Salmonella enterica serovar Typhimurium CS9 with GyrA S83F, D87N, ParC S80I mutation; method in brief: as §2
Salmonella typhimurium [13] = experiment: Antimicrobial activity against Salmonella enterica serovar Typhimurium S21-4 acrAB::Kan with GyrA S83F, ParC S80I mutation; method in brief: as §2
Salmonella typhimurium [14] = experiment: Antimicrobial activity against Salmonella enterica serovar Typhimurium CHS18 gyrA+ with GyrA S38F mutation; method in brief: as §2
Salmonella typhimurium [15] = experiment: Antimicrobial activity against Salmonella enterica serovar Typhimurium S21-2 acrAB::Kan with GyrA S83F, ParC S80I mutation; method in brief: as §2
Salmonella typhimurium [16] = experiment: Antimicrobial activity against Salmonella enterica serovar Typhimurium CS1 gyrA+ with GyrA S83F, D87N, ParC S80I mutation; method in brief: as §2
Salmonella typhimurium [17] = experiment: Antimicrobial activity against Salmonella enterica serovar Typhimurium CS3 with GyrA S83F, D87N, ParC S80I mutation; method in brief: as §2
Salmonella typhimurium [18] = experiment: Antimicrobial activity against Salmonella enterica serovar Typhimurium CHS38 with GyrA D87G mutation; method in brief: as §2
Salmonella typhimurium [19] = experiment: Antimicrobial activity against Salmonella enterica serovar Typhimurium CHS38 gyrA+ with GyrA D87G mutation; method in brief: as §2
Salmonella typhimurium [20] = experiment: Antimicrobial activity against Salmonella enterica serovar Typhimurium CHS18 acrAB::Kan with GyrA S38F mutation; method in brief: as §2
Salmonella typhimurium [21] = experiment: Antimicrobial activity against Salmonella enterica serovar Typhimurium S21-4 with GyrA S83F, ParC S80I mutation; method in brief: as §2
Salmonella typhimurium [22] = experiment: Antimicrobial activity against Salmonella enterica serovar Typhimurium CS9 acrAB::Kan with GyrA S83F, D87N, ParC S80I mutation; method in brief: as §2
Salmonella typhimurium [23] = experiment: Antimicrobial activity against Salmonella enterica serovar Typhimurium S21-3 gyrA+ with ParC S80I mutation; method in brief: as §2
Salmonella typhimurium [24] = experiment: Antimicrobial activity against Salmonella enterica serovar Typhimurium CHS14 tolC::Kan with GyrA D87G mutant; method in brief: as §2
Salmonella typhimurium [25] = experiment: Antimicrobial activity against Salmonella enterica serovar Typhimurium CHS18 tolC::Kan with GyrA S38F mutation; method in brief: as §2
Salmonella typhimurium [26] = experiment: Antimicrobial activity against Salmonella enterica serovar Typhimurium S21-2 with GyrA S83F, ParC S80I mutation; method in brief: as §2
Salmonella typhimurium [27] = experiment: Antimicrobial activity against Salmonella enterica serovar Typhimurium CS9 gyrA+ with GyrA S83F, D87N, ParC S80I mutation; method in brief: as §2
Salmonella typhimurium [28] = experiment: Antimicrobial activity against Salmonella enterica serovar Typhimurium S21-1 GyrA S83F mutant; method in brief: as §2
Salmonella typhimurium [29] = experiment: Antimicrobial activity against Salmonella enterica serovar Typhimurium CS9 tolC::Kan with GyrA S83F, D87N, ParC S80I mutation; method in brief: as §2
Salmonella typhimurium [30] = experiment: Antimicrobial activity against Salmonella enterica serovar Typhimurium CHS18 with GyrA S38F mutation; method in brief: as §2
Salmonella typhimurium [31] = experiment: Antimicrobial activity against Salmonella enterica serovar Typhimurium CS1 tolC::Kan with GyrA S83F, D87N, ParC S80I mutation; method in brief: as §2
Salmonella typhimurium [32] = experiment: Antimicrobial activity against Salmonella enterica serovar Typhimurium S21-3 tolC::Kan with GyrA S83F, ParC S80I mutation; method in brief: as §2
Salmonella typhimurium [33] = experiment: Antimicrobial activity against Salmonella enterica serovar Typhimurium S21-3 acrAB::Kan with GyrA S83F, ParC S80I mutation; method in brief: as §2
Salmonella typhimurium [34] = experiment: Antimicrobial activity against Salmonella enterica serovar Typhimurium CS3 acrAB::Kan with GyrA S83F, D87N, ParC S80I mutation; method in brief: as §2
Salmonella typhimurium [35] = experiment: Antimicrobial activity against Salmonella enterica serovar Typhimurium S21 gyrA+; method in brief: as §2
Salmonella typhimurium [36] = experiment: Antimicrobial activity against Salmonella enterica serovar Typhimurium CHS38 acrAB::Kan with GyrA D87G mutation; method in brief: as §2
Salmonella typhimurium [37] = experiment: Antimicrobial activity against Salmonella enterica serovar Typhimurium GyrA S21-1 acrAB::Kan with GyrA S83F mutation; method in brief: as §2
Salmonella typhimurium [38] = experiment: Antimicrobial activity against Salmonella enterica serovar Typhimurium S21-4 tolC::Kan with GyrA S83F, ParC S80I mutation; method in brief: as §2
Salmonella typhimurium [39] = experiment: Antimicrobial activity against Salmonella enterica serovar Typhimurium S21-2 gyrA+ with ParC S80I mutation; method in brief: as §2
Salmonella typhimurium [40] = experiment: Antimicrobial activity against Salmonella enterica serovar Typhimurium CS3 gyrA+ with GyrA S83F, D87N, ParC S80I mutation; method in brief: as §2
Salmonella typhimurium [41] = experiment: Antimicrobial activity against Salmonella enterica serovar Typhimurium S21; method in brief: as §2
Salmonella typhimurium [42] = experiment: Antimicrobial activity against Salmonella enterica serovar Typhimurium CHS38 tolC::Kan with GyrA D87G mutation; method in brief: as §2
Salmonella typhimurium [43] = experiment: Antimicrobial activity against Salmonella enterica serovar Typhimurium S21-3 with GyrA S83F, ParC S80I mutation; method in brief: as §2
Salmonella typhimurium [44] = experiment: Antimicrobial activity against Salmonella enterica serovar Typhimurium CS1 with GyrA S83F, D87N, ParC S80I mutation; method in brief: as §2

Measured: MIC

CN1C[C@@H]2C[C@H]1CN2c1cc2c(cc1F)c(=O)c(C(=O)O)cn2C1CC1 [DANOFLOXACIN]
0.5 µg/mL: Salmonella typhimurium [28] | Salmonella typhimurium [30]
2 µg/mL: Salmonella typhimurium [23]
1 µg/mL: Salmonella typhimurium [39]
0.25 µg/mL: Salmonella typhimurium [4] | Salmonella typhimurium [13] | Salmonella typhimurium [18] | Salmonella typhimurium [32] | Salmonella typhimurium [33] | Salmonella typhimurium [38]
> 16 µg/mL: Salmonella typhimurium [12] | Salmonella typhimurium [17] | Salmonella typhimurium [21] | Salmonella typhimurium [43] | Salmonella typhimurium [44]
< 0.015 µg/mL: Salmonella typhimurium [1] | Salmonella typhimurium [7] | Salmonella typhimurium [19] | Salmonella typhimurium [42]
0.03 µg/mL: Salmonella typhimurium [3] | Salmonella typhimurium [8] | Salmonella typhimurium [10] | Salmonella typhimurium [20] | Salmonella typhimurium [24] | Salmonella typhimurium [35] | Salmonella typhimurium [36] | Salmonella typhimurium [41]
0.06 µg/mL: Salmonella typhimurium [5] | Salmonella typhimurium [14] | Salmonella typhimurium [16] | Salmonella typhimurium [25] | Salmonella typhimurium [27] | Salmonella typhimurium [37] | Salmonella typhimurium [40]
0.12 µg/mL: Salmonella typhimurium [11] | Salmonella typhimurium [15]
4 µg/mL: all other assays above

CN1CCN(c2cc3c(cc2F)c(=O)c(C(=O)O)cn3-c2ccc(F)cc2)CC1 [DIFLOXACIN]
2 µg/mL: Salmonella typhimurium [30] | Salmonella typhimurium [39]
> 16 µg/mL: Salmonella typhimurium [12] | Salmonella typhimurium [17] | Salmonella typhimurium [21] | Salmonella typhimurium [26] | Salmonella typhimurium [43] | Salmonella typhimurium [44]
4 µg/mL: Salmonella typhimurium [2] | Salmonella typhimurium [6] | Salmonella typhimurium [23] | Salmonella typhimurium [28] | Salmonella typhimurium [29] | Salmonella typhimurium [31]
0.03 µg/mL: Salmonella typhimurium [8] | Salmonella typhimurium [24]
1 µg/mL: Salmonella typhimurium [4] | Salmonella typhimurium [13] | Salmonella typhimurium [18] | Salmonella typhimurium [20] | Salmonella typhimurium [38]
16 µg/mL: Salmonella typhimurium [9] | Salmonella typhimurium [22] | Salmonella typhimurium [34]
0.5 µg/mL: Salmonella typhimurium [10] | Salmonella typhimurium [16] | Salmonella typhimurium [27] | Salmonella typhimurium [32] | Salmonella typhimurium [33] | Salmonella typhimurium [40]
< 0.015 µg/mL: Salmonella typhimurium [1] | Salmonella typhimurium [7] | Salmonella typhimurium [19] | Salmonella typhimurium [42]
0.06 µg/mL: Salmonella typhimurium [25] | Salmonella typhimurium [36]
0.25 µg/mL: all other assays above

CCn1cc(C(=O)O)c(=O)c2cc(F)c(N3CCNCC3)nc21 [ENOXACIN]
> 16 µg/mL: Salmonella typhimurium [21] | Salmonella typhimurium [43]
1 µg/mL: Salmonella typhimurium [4] | Salmonella typhimurium [39]
2 µg/mL: Salmonella typhimurium [23]
4 µg/mL: Salmonella typhimurium [2] | Salmonella typhimurium [6] | Salmonella typhimurium [9] | Salmonella typhimurium [22] | Salmonella typhimurium [29] | Salmonella typhimurium [31] | Salmonella typhimurium [34]
16 µg/mL: Salmonella typhimurium [12] | Salmonella typhimurium [17] | Salmonella typhimurium [44]
0.25 µg/mL: Salmonella typhimurium [20] | Salmonella typhimurium [33]
8 µg/mL: Salmonella typhimurium [26]
0.03 µg/mL: Salmonella typhimurium [8] | Salmonella typhimurium [25] | Salmonella typhimurium [36]
< 0.015 µg/mL: Salmonella typhimurium [1] | Salmonella typhimurium [7] | Salmonella typhimurium [19] | Salmonella typhimurium [24] | Salmonella typhimurium [42]
0.12 µg/mL: Salmonella typhimurium [11] | Salmonella typhimurium [13] | Salmonella typhimurium [14] | Salmonella typhimurium [15] | Salmonella typhimurium [18] | Salmonella typhimurium [32] | Salmonella typhimurium [38]
0.5 µg/mL: Salmonella typhimurium [28] | Salmonella typhimurium [30]
0.06 µg/mL: all other assays above
